Results published in ChEMBL document CHEMBL5257020, “Discovery of a 9-mer Cationic Peptide (LTX-315) as a Potential First in Class Oncolytic Peptide” (J Med Chem, 2016).
Where a SMILES comes first, the peptide text is derived from it. [ ]: non-standard residue; d: D form. ξ: configuration not given here. ξBip = NC(Cc1ccc(-c2ccccc2)cc1)C(=O)O; ξDip = NC(C(=O)O)C(c1ccccc1)c1ccccc1

Experiments:
T47D = test: Cytotoxicity against human T47D cells assessed as inhibition of cell proliferation incubated for 4 hrs by MTS assay; format: functional, cell-based
Procedure, shortened: (§1)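 Cells grown in RPMI-1640 with 2 mM L-glutamine and 10% FBS, plated, then held 24 h at 37 °C. Adherent lines washed once in FBS-free medium. Cells exposed 4 h at 37 °C, 5% CO2 in FBS-free medium to 10 concentrations (1/4 steps, 400 μM top). 1% Triton X-100 served as positive control. MTS/PMS added for 2 h, then OD 490 nm read. IC50 from semilog curves; three independent experiments, quadruplicate wells.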

PC-3 = test: Cytotoxicity against human PC-3 cells assessed as inhibition of cell proliferation incubated for 4 hrs by MTS assay; format: functional, cell-based; details: PC-3, 4 h; procedure, shortened: as §1
Ramos = test: Cytotoxicity against human Ramos cells assessed as inhibition of cell proliferation incubated for 4 hrs by MTS assay; format: functional, cell-based; procedure, shortened: as §1
[1] = Cytotoxicity against human IGROV(CDDP) cells assessed as inhibition of cell proliferation incubated for 4 hrs by MTS assay; format: functional, cell-based; procedure, shortened: as §1
Calu-6 = test: Cytotoxicity against human Calu-6 cells assessed as inhibition of cell proliferation incubated for 4 hrs by MTS assay; format: functional, cell-based; details: Calu-6, 4 h; procedure, shortened: as §1
HepG2 = test: Cytotoxicity against human HepG2 cells assessed as inhibition of cell proliferation incubated for 4 hrs by MTS assay; format: functional, cell-based; details: HepG2, 4 h; procedure, shortened: as §1
U-937 = test: Cytotoxicity against human U-937 cells assessed as inhibition of cell proliferation incubated for 4 hrs by MTS assay; format: functional, cell-based; details: U-937, 4 h; procedure, shortened: as §1
RPMI-8226 = test: Cytotoxicity against human RPMI-8226 cells assessed as inhibition of cell proliferation incubated for 4 hrs by MTS assay; format: functional, cell-based; details: RPMI-8226, 4 h; procedure, shortened: as §1
A20 = test: Cytotoxicity against mouse A20 lymphoma cells assessed as inhibition of cell proliferation incubated for 4 hrs by MTT assay; format: functional, cell-based; details: A20, 4 h
Procedure, shortened: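 Murine A20 cells cultured in RPMI-1640 with 2 mM L-glutamine, 1.5 g/L sodium bicarbonate, 4.5 g/L glucose, 10 mM HEPES, 1.0 mM sodium pyruvate, 0.05 mM 2-mercaptoethanol and 10% FBS, without antibiotics, at 37 °C, 5% CO2. IC50 from three or more independent measurements, given as mean ± SD.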

HL-60 = test: Cytotoxicity against human HL-60 cells assessed as inhibition of cell proliferation incubated for 4 hrs by MTS assay; format: functional, cell-based; details: HL-60, 4 h; procedure, shortened: as §1
SH-SY5Y = test: Cytotoxicity against human SH-SY5Y cells assessed as inhibition of cell proliferation incubated for 4 hrs by MTS assay; format: functional, cell-based; procedure, shortened: as §1
COLO 205 = test: Cytotoxicity against human COLO 205 cells assessed as inhibition of cell proliferation incubated for 4 hrs by MTS assay; format: functional, cell-based; details: COLO 205, 4 h; procedure, shortened: as §1
HT-29 = test: Cytotoxicity against human HT-29 cells assessed as inhibition of cell proliferation incubated for 4 hrs by MTS assay; format: functional, cell-based; details: HT-29, 4 h; procedure, shortened: as §1
Malme-3M = test: Cytotoxicity against human Malme-3M cells assessed as inhibition of cell proliferation incubated for 4 hrs by MTS assay; format: functional, cell-based; procedure, shortened: as §1
MDA-MB-231 = test: Cytotoxicity against human MDA-MB-231 cells assessed as inhibition of cell proliferation incubated for 4 hrs by MTS assay; format: functional, cell-based; details: MDA-MB-231, 4 h; procedure, shortened: as §1
MDA-MB-435S = test: Cytotoxicity against human MDA-MB-435S cells assessed as inhibition of cell proliferation incubated for 4 hrs by MTS assay; format: functional, cell-based; procedure, shortened: as §1
[2] = Cytotoxicity against human MRC5 cells assessed as inhibition of cell proliferation incubated for 4 hrs by MTT assay; format: toxicity, cell-based
Procedure, shortened: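 MRC-5 human embryonic lung fibroblasts cultured in MEM with 2 mM L-glutamine and 10% FBS, without antibiotics, at 37 °C in humidified 5% CO2. Cultures were tested for mycoplasma. IC50 from three or more independent measurements, given as mean ± SD.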

[3] = Cytotoxicity against human U-87 MG cells assessed as inhibition of cell proliferation incubated for 4 hrs by MTS assay; format: functional, cell-based, U-87MG ATCC; procedure, shortened: as §1
[4] = Cytotoxicity against human Hs 445 cells assessed as inhibition of cell proliferation incubated for 4 hrs by MTS assay; format: functional, cell-based; details: Hs 445, 4 h; procedure, shortened: as §1
Toledo = test: Cytotoxicity against human Toledo cells assessed as inhibition of cell proliferation incubated for 4 hrs by MTS assay; format: functional, cell-based; procedure, shortened: as §1
[5] = Cytotoxicity against human MINO cells assessed as inhibition of cell proliferation incubated for 4 hrs by MTS assay; format: functional, cell-based; procedure, shortened: as §1
Raji = test: Cytotoxicity against human Raji cells assessed as inhibition of cell proliferation incubated for 4 hrs by MTS assay; format: functional, cell-based; procedure, shortened: as §1
KARPAS-299 = test: Cytotoxicity against human KARPAS-299 cells assessed as inhibition of cell proliferation incubated for 4 hrs by MTS assay; format: functional, cell-based; details: KARPAS-299, 4 h; procedure, shortened: as §1
A498 = test: Cytotoxicity against human A498 cells assessed as inhibition of cell proliferation incubated for 4 hrs by MTS assay; format: functional, cell-based; details: A498, 4 h; procedure, shortened: as §1
SK-N-AS = test: Cytotoxicity against human SK-N-AS cells assessed as inhibition of cell proliferation incubated for 4 hrs by MTS assay; format: functional, cell-based; procedure, shortened: as §1
K562 [6] = test: Cytotoxicity in imatinib resistant human K562 cells assessed as inhibition of cell proliferation incubated for 4 hrs by MTS assay; format: functional, cell-based; details: K562, 4 h
Procedure, shortened: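 Oncodesign panel MTS/PMS assay. Cells in RPMI-1640 + 10% FBS. After 24 h pre-plating, adherent lines washed in FBS-free medium. Cells exposed 4 h at 37 °C in FBS-free medium to 10 concentrations, 1/4 dilutions from 400 μM top. Triton X-100 (1% final) positive control. MTS/PMS added, 2 h, OD 490 nm. IC50 from semilog curves. Three independent experiments, quadruplicate wells.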

[7] = Cytotoxicity against human MRC5 cells assessed as inhibition of cell proliferation incubated for 4 hrs by MTS assay; format: toxicity, cell-based; procedure, shortened: as §1
SK-OV-3 = test: Cytotoxicity against human SK-OV-3 cells assessed as inhibition of cell proliferation incubated for 4 hrs by MTS assay; format: functional, cell-based; details: SK-OV-3, 4 h; procedure, shortened: as §1
HL60/ADR = test: Cytotoxicity against human HL60/ADR cells assessed as inhibition of cell proliferation incubated for 4 hrs by MTS assay; format: functional, cell-based; procedure, shortened: as §1
K562 [8] = test: Cytotoxicity against human K562 cells assessed as inhibition of cell proliferation incubated for 4 hrs by MTS assay; format: functional, cell-based; details: K562, 4 h; procedure, shortened: as §1
SK-MEL-2 = test: Cytotoxicity against human SK-MEL-2 cells assessed as inhibition of cell proliferation incubated for 4 hrs by MTS assay; format: functional, cell-based; details: SK-MEL-2, 4 h; procedure, shortened: as §1
PANC-1 = test: Cytotoxicity against human PANC-1 cells assessed as inhibition of cell proliferation incubated for 4 hrs by MTS assay; format: functional, cell-based; details: PANC-1, 4 h; procedure, shortened: as §1
SK-HEP1 = test: Cytotoxicity against human SK-HEP1 cells assessed as inhibition of cell proliferation incubated for 4 hrs by MTS assay; format: functional, cell-based; details: SK-HEP1, 4 h; procedure, shortened: as §1
NCI-H460 = test: Cytotoxicity against human NCI-H460 cells assessed as inhibition of cell proliferation incubated for 4 hrs by MTS assay; format: functional, cell-based; details: NCI-H460, 4 h; procedure, shortened: as §1
A549 = test: Cytotoxicity against human A549 cells assessed as inhibition of cell proliferation incubated for 4 hrs by MTS assay; format: functional, cell-based; details: A549, 4 h; procedure, shortened: as §1
CCRF-CEM = test: Cytotoxicity against human CCRF-CEM cells assessed as inhibition of cell proliferation incubated for 4 hrs by MTS assay; format: functional, cell-based; procedure, shortened: as §1

SMILES | IC50 (T47D) [µM] | IC50 (PC-3) [µM] | IC50 (Ramos) [µM] | IC50 [1] [µM] | IC50 (Calu-6) [µM] | IC50 (HepG2) [µM] | IC50 (U-937) [µM] | IC50 (RPMI-8226) [µM] | IC50 (A20) [µM] | IC50 (HL-60) [µM] | IC50 (SH-SY5Y) [µM] | IC50 (COLO 205) [µM] | IC50 (HT-29) [µM] | IC50 (Malme-3M) [µM] | IC50 (MDA-MB-231) [µM] | IC50 (MDA-MB-435S) [µM] | IC50 at 4 h [2] [µM] | IC50 [3] [µM] | IC50 [4] [µM] | IC50 (Toledo) [µM] | also measured
NCCCC[C@H](NC(=O)[C@H](Cc1c[nH]c2ccccc12)NC(=O)[C@H](Cc1c[nH]c2ccccc12)NC(=O)[C@H](CCCCN)NC(=O)[C@H](CCCCN)NC(=O)[C@H](Cc1c[nH]c2ccccc12)NC(=O)C(Cc1ccc(-c2ccccc2)cc1)NC(=O)[C@H](CCCCN)NC(=O)[C@@H](N)CCCCN)C(N)=O (some centres not stated) (H-KK[ξBip]WKKWWK-NH2) | 4.2 | 9.3 | 3.2 | 6.6 | 6.1 | 14.8 | 3.8 | 4 | 13 | 6.1 | 7.8 | 4.9 | 10.5 | 8.9 | 10.8 | 11.4 | 151 | 18.5 | 4.2 | 5.2 | IC50 [5]: 8.4 µM; IC50 (Raji): 16.1 µM; IC50 (KARPAS-299): 10 µM; IC50 (A498): 7.9 µM; IC50 (SK-N-AS): 6.1 µM; IC50 (K562 [6]): 7.9 µM; IC50 at 4 h [7]: 30.9 µM; IC50 (SK-OV-3): 17.7 µM; IC50 (HL60/ADR): 7 µM; IC50 (K562 [8]): 7.2 µM; IC50 (SK-MEL-2): 13.4 µM; IC50 (PANC-1): 10.8 µM; IC50 (SK-HEP1): 12.6 µM; IC50 (NCI-H460): 11.2 µM; IC50 (A549): 10.3 µM; IC50 (CCRF-CEM): 7.6 µM
N=C(N)NCCC[C@H](NC(=O)[C@H](Cc1c[nH]c2ccccc12)NC(=O)[C@H](Cc1c[nH]c2ccccc12)NC(=O)[C@H](CCCNC(=N)N)NC(=O)[C@H](CCCNC(=N)N)NC(=O)C(NC(=O)[C@H](Cc1c[nH]c2ccccc12)NC(=O)[C@H](CCCNC(=N)N)NC(=O)[C@@H](N)CCCNC(=N)N)C(c1ccccc1)c1ccccc1)C(N)=O (some centres not stated) (H-RRW[ξDip]RRWWR-NH2) | 3.5 | 9.8 | 2.8 | 5.5 | 5.8 | 16.6 | 2.6 | 4.1 | 6.7 | 6.7 | 5.4 | 6.7 | 11.5 | 10.4 | 7.6 | 8 | 76 | 13.1 | 2.2 | 3 | IC50 [5]: 5.2 µM; IC50 (Raji): 11.3 µM; IC50 (KARPAS-299): 8.2 µM; IC50 (A498): 5.7 µM; IC50 (SK-N-AS): 6.9 µM; IC50 (K562 [6]): 7.7 µM; IC50 at 4 h [7]: 14.6 µM; IC50 (SK-OV-3): 7.4 µM; IC50 (HL60/ADR): 6 µM; IC50 (K562 [8]): 7 µM; IC50 (SK-MEL-2): 10.6 µM; IC50 (PANC-1): 12.5 µM; IC50 (SK-HEP1): 6.3 µM; IC50 (NCI-H460): 9.3 µM; IC50 (A549): 7.3 µM; IC50 (CCRF-CEM): 5.6 µM
